# Source: article PMC6008642 (Biochemistry, 2018)
# How the values were obtained:
# [1] = target: GFP-tagged full-length Munc13-1 (Rattus norvegicus, UniProt Q62768); assay: Translocation after PMA treatment, confocal microscopy of LNCaP cells; type: cell-based
# Procedure, shortened: (§1)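 LNCaP cells (passage 2–15; RPMI-1640, 10% FBS, 2 mM L-glutamine) were grown to 75% confluency and transfected with Lipofectamine plus Plus reagent 24 h after plating. They expressed GFP-tagged rat Munc13-1 C1 domain or GFP-tagged full-length protein. After a further 24 h, cells were moved to phenol-red-free DMEM with 1% FBS. PMA (100 or 1000 nM) was added and localization was followed by live confocal imaging (GFP ex 488 nm); 3 independent experiments.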
# [2] = target: full-length GFP-Munc13-1 W588Y (Rattus norvegicus, UniProt Q62768, W588Y); assay: PMA-induced membrane translocation, confocal microscopy of Neuro-2a cells; type: cell-based; settings: 1000 nM PMA, 0-8 min, vs wild-type
# Procedure, shortened: (§2)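 EGFP-tagged full-length rat Munc13-1 mutants were made by site-directed mutagenesis. Neuro-2a cells (passage 2–15; RPMI-1640, 10% FBS, 2 mM L-glutamine; 37 °C) were transfected with Lipofectamine 3000. After 24 h, cells went into phenol-red-free DMEM with 1% FBS. PMA (1000 nM) was added at time 0, with confocal imaging every 20 s (ex 488 nm, em 500–530 nm). Membrane/cytoplasm intensity ratio used three ~5 μm2 regions at 0, 2, 4 and 8 min; 3 cells × 3 experiments, mean ± SEM.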
# [3] = target: full-length GFP-Munc13-1 W588F (Rattus norvegicus, UniProt Q62768, W588F); assay: PMA-induced membrane translocation, confocal microscopy of Neuro-2a cells; type: cell-based; settings: 1000 nM PMA, 0-8 min, vs wild-type
# [4] = target: full-length GFP-Munc13-1 W599D (Rattus norvegicus, UniProt Q62768, W588D); assay: PMA-induced membrane translocation, confocal microscopy of Neuro-2a cells; type: cell-based; settings: 1000 nM PMA, 0-8 min, vs wild-type
# Procedure, shortened: as §2
# [5] = target: full-length GFP-Munc13-1 W588A (Rattus norvegicus, UniProt Q62768, W588A); assay: as above; type: cell-based; settings: 1000 nM PMA, 0-8 min, vs wild-type
# Procedure, shortened: as §2
# [6] = target: full-length GFP-Munc13-1 W588K (Rattus norvegicus, UniProt Q62768, W588K); assay: PMA-induced membrane translocation, confocal microscopy of Neuro-2a cells; type: cell-based; settings: 1000 nM PMA, 0-8 min, vs wild-type
# [7] = target: GFP tagged Munc13-1 C1 domain (Rattus norvegicus, UniProt Q62768); assay: Translocation after PMA treatment, confocal microscopy of LNCaP cells; type: cell-based
# Procedure, shortened: as §1
# [8] = target: full-length Munc13-1 protein incorporating the W22K mutation (W588 K) (Rattus norvegicus, UniProt Q62768, W588K); settings: in vitro binding conditions as for full-length WT
# Procedure, shortened: (§3)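 Rat full-length Munc13-1 (WT or W588 mutant) was expressed as an N-terminal Halo fusion in transfected HEK-293 cells and harvested after one day. It was purified on Halo-link resin, released with TEV protease and stored in 30% glycerol at –80 °C. [3H]PDBu saturation binding used 100 μg/mL lipid (100% PS) and 0.1 mM Ca2+. Kd came from saturation/Scatchard analysis; triplicate points, 3–6 experiments, mean ± SEM.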
# [9] = target: full-length Munc13-1 mutated at W588D (Rattus norvegicus, UniProt Q62768, W588D); type: binding; settings: preparation from cells expressing the mutant
# [10] = target: full-length Munc13-1 wild-type protein (Rattus norvegicus, UniProt Q62768); type: binding; settings: 100 μg/mL lipid (100% PS), 0.1 mM Ca2+
# Procedure, shortened: as §3
# Munc13-1 WT C1 domain = Munc13-1 WT C1 domain (Rattus norvegicus, UniProt Q62768); assay: In vitro [^3H]PDBu binding assay, GST-tagged C1 domain; settings: for Kd: 100 μg/mL lipid
# [11] = target: Munc13-1 W22K mutant C1 domain; assay: as above; design: species or system rat
# [12] = target: Munc13-1 W22K mutant C1 domain (Rattus norvegicus, UniProt Q62768, W588K); assay: as above; settings: 100 μg/mL lipid, 0.1 mM Ca2+
# [13] = target: Munc13-1 W22A mutant C1 domain (Rattus norvegicus, UniProt Q62768, W588A); assay: as above; settings: 100 μg/mL lipid, 0.1 mM Ca2+
# [14] = target: Munc13-1 W22A mutant C1 domain; assay: as above; design: species or system rat
# PKCδ C1B W22R = settings: PS concentration 10%; cited from earlier work
# W22G of PKCδ C1B = settings: 100% PS; cited from earlier work
# W22G of PKCθ C1B = settings: 100% PS; cited from earlier work
compound,measurement,setting,value
"CCCCCCCCCCCCCC(=O)O[C@@H]1[C@@H](C)[C@@]2(O)[C@@H](C=C(CO)C[C@]3(O)C(=O)C(C)=C[C@@H]23)[C@@H]2C(C)(C)[C@]12OC(C)=O [PMA, phorbol 12-myristate 13-acetate]",translocation of full-length Munc13-1,[1],translocated to the plasma membrane
same,translocation in response to PMA,[2],delayed
same,translocation in response to PMA,[3],did not significantly influence the translocation
same,translocation in response to PMA,[4],totally abolished
same,translocation in response to PMA,[5],significantly decreased translocation
same,translocation in response to PMA,[6],did not significantly influence the translocation
same,translocation of GFP-C1 domain,[7]; 100 nM PMA,Translocation was not observed
same,translocation of GFP-C1 domain,[7]; 1000 nM PMA,translocated within 10 min from the nucleus to internal membranes but not to the plasma membrane
"CCCC(=O)O[C@@H]1[C@@H](C)[C@@]2(O)[C@@H](C=C(CO)C[C@]3(O)C(=O)C(C)=C[C@@H]23)[C@@H]2C(C)(C)[C@]12OC(=O)CCC [[^3H]PDBu, [20-^3H]Phorbol 12,13-dibutyrate]",Kd,[8],3.3 ± 1.2 nM
same,[^3H]PDBu binding,[9],did not see any binding
same,Kd,[10],3.7 ± 0.32 nM
same,amount of [^3H]PDBu bound at 100% PS relative to that at 20% PS,"Munc13-1 WT C1 domain; 5 nM [^3H]PDBu, 100 μg/mL phospholipid, 0.1 mM Ca2+",less than 15%
same,fold weaker binding affinity than that of the C1b domain of PKCδ,Munc13-1 WT C1 domain; 100% PS,100 fold
same,Kd,"Munc13-1 WT C1 domain; Lipid 20:80 PS:PC, 0.1 mM Ca2+",32.5 ± 2.6 nM
same,Kd,"Munc13-1 WT C1 domain; Lipid 100:0 PS:PC, 0.1 mM Ca2+",98 ± 36 nM
same,Kd(mutant)/Kd(WT),[11]; Lipid 20:80 PS:PC,13
same,Kd(mutant)/Kd(WT),[11]; Lipid 100:0 PS:PC,1.6
same,Kd,[12]; Lipid 20:80 PS:PC,420 ± 120 nM
same,Kd,[12]; Lipid 100:0 PS:PC,160 ± 20 nM
same,Kd,[13]; Lipid 20:80 PS:PC,> 1000 nM
same,Kd,[13]; Lipid 100:0 PS:PC,460 ± 260 nM
same,Kd(mutant)/Kd(WT),[14]; Lipid 20:80 PS:PC,>31
same,Kd(mutant)/Kd(WT),[14]; Lipid 100:0 PS:PC,4.7
CCCCCCCCCCCCCC(=O)O[C@@H]1[C@@H](C)[C@@]2(O)[C@@H](C=C(CO)C[C@]3(O)C(=O)C(C)=C[C@@H]23)[C@@H]2C(C)(C)[C@]12OC(C)=O [phorbol ester],Kd,[10],3.7 nM
same,Kd,"Munc13-1 WT C1 domain; Lipid 100:0 PS:PC, 0.1 mM Ca2+",98 nM
same,Kd(mutant)/Kd(WT),[11]; Lipid 20:80 PS:PC,13
same,Kd(mutant)/Kd(WT),[11]; Lipid 100:0 PS:PC,1.6
same,fold reduced phorbol ester affinity as compared to the WT,PKCδ C1B W22R,9 fold
same,Kd(mutant)/Kd(WT),[14]; Lipid 100:0 PS:PC,~ 5
same,fold reduction in phorbol ester affinity as compared to WT,W22G of PKCδ C1B,31 fold
same,fold reduction in phorbol ester affinity as compared to WT,W22G of PKCθ C1B,8 fold
